Rows were chosen to be rich in hits. Some 2.4% of all compounds tested hit in one or more screens of this group.
LMPTP block – blocks human LMPTP phosphatase. recombinant LMPTP-A, OMFP fluorogenic substrate, fluorescence intensity. inhibition, % at 20 µM. 0.22% of 360,000 active. AID 651560;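 active = compounds that cut the enzyme signal by at least half of the control window in the single-dose screen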;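 also: plate controls were DMSO wells with enzyme plus substrate for no effect and substrate without enzyme for full effect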
Target sequence (P24666 whole entry, looked up): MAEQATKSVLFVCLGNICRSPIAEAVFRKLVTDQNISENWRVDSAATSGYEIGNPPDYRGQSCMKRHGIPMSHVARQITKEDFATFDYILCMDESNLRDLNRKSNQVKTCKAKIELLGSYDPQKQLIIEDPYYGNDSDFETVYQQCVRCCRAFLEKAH
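Test system: LMPTP-A phosphatase enzyme; input: 0.625 nM LMPTP-A final; reagent: OMFP substrate, 400 µM final; compound dosing: 20 µM single dose, 3% DMSO; incubation: 50 min dark incubation at room temperature; measured by: endpoint fluorescence intensity from OMFP dephosphorylation; measure: % inhibition relative to no-enzyme and uninhibited control wells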
DNMT1 block – blocks human DNA methyltransferase DNMT1; P26358; DNMT1 molecular beacon, Hinp1I cleavage, fluorescence; inhibition (reported as % activation of signal), % at 10 µM; 0.83% of 360,000 active; in the data active = inhibition above about 50%
Scp-1 inhibitor – Scp-1 (human) phosphatase inhibition | Recombinant Scp1, phosphopeptide, malachite green phosphate absorbance | AID 493091 | 0.88% of 340,000 active | inhibition, % at 20 µM | Q9GZU7;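 active = inhibition above about 50% at 20 µM, limit read from the data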;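 also: plate controls were DMSO wells with enzyme for no effect and wells lacking enzyme for full effect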
Target sequence (Q9GZU7 76-261 limits assumed): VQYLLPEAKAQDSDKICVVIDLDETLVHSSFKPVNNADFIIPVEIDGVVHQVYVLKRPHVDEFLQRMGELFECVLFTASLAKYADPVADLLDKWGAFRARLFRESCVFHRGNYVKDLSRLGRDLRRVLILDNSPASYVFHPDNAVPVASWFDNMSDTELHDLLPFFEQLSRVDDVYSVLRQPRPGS
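Times: enzyme reaction 45 min at room temperature, colour 5 min, stabilisation 30 min. Material: SCP-1 catalytic fragment, aa 76-261. Medium: Acidic Tris acetate buffer with magnesium and detergent. Signal: colorimetric free-phosphate detection, absorbance 630 nm. Read-out basis: % inhibition of SCP-1 phosphate liberation. Reagent: Phosphorylated 17-residue peptide substrate.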
STEP block – inhibitors of human striatal-enriched phosphatase STEP. P54829. recombinant STEP, OMFP fluorogenic substrate, fluorescence. inhibition, % at 20 µM. 0.25% of 360,000 active;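 active = inhibition at 20 µM, scaled per plate between control wells, above about 37%, limit read from the data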;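 also: 0% = DMSO with enzyme and substrate and 100% = substrate only without enzyme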
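material = STEP tyrosine phosphatase | reagent = fluorogenic phosphatase substrate OMFP at 25 µM final | doses = single compound dose of 20 µM, 1% DMSO final | schedule = 20 min reaction, room temperature, in the dark | measured by = fluorescence, 480/540 nm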
NadD block – inhibitors of Staphylococcus aureus NadD. purified NadD enzyme, colorimetric absorbance read-out. inhibition, % at 20 µM. 0.78% of 360,000 active. AID 602399; in the data active = inhibition above about 26%
SUMO1-SIM PPI – alters human SUMO1 binding to SIM partners | SUMO1 binding to a labelled peptide, TR-FRET, 1 h | P63165 | inhibition, % at 20 µM | AID 602429 | 0.33% of 360,000 active; in the data active = inhibition above about 37%
Target sequence (P63165 whole entry, looked up): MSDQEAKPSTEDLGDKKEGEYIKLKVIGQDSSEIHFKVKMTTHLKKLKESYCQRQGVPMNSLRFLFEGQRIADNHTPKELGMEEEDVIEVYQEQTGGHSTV
Scp-1 conf – Scp-1 (human) inhibition, single-dose confirmed; shares compounds with Scp-1 inhibitor; inhibition, % at 20 µM; AID 540281; 61% of 2,500 active; recombinant SCP-1 catalytic domain, phosphate release, malachite green absorbance;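 also: plate controls were DMSO with enzyme for no effect and buffer wells lacking enzyme for full effect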
MG interference – interferes with malachite green readout, flagging false Scp-1 hits; 2,500 tested, under 10 active; shares compounds with Scp-1 inhibitor; Colorimetric interference counterscreen, malachite green absorbance 630 nm; apparent inhibition (interference), % at 20 µM; AID 540313;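 also: compounds added after enzyme reaction finished so only phosphate colour detection is probed; plate controls were DMSO wells with completed Scp-1 reaction for no effect and substrate wells lacking enzyme for full effect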
Scp1 DSF – validation of human Scp-1 inhibitors by thermal shift binding; shares compounds with Scp-1 inhibitor; Recombinant SCP1, Sypro Orange thermal shift Tm; thermal shift relative to vanadate control, % at 40 µM; 25% of 1,500 active; AID 540329;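 active = substances whose mean melting-temperature shift, as a percentage of the reference inhibitor's shift, reaches about 5.3%, limit read from the data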;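 also: 0% = Tm of DMSO wells and 100% = Tm with sodium orthovanadate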
An asterisk follows results filed as active; . = no result shown.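 The calls were made as follows, unless noted: active = inhibition of at least 30% at 20 µM; inactive = the rest.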

SMILES | LMPTP block | DNMT1 block | Scp-1 inhibitor | STEP block | NadD block | SUMO1-SIM PPI | Scp-1 conf | MG interference | others
Cc1ccc2c(=O)cc(C(=O)NCCc3ccc(S(N)(=O)=O)cc3)oc2c1 | 24 | 18 | 95* | 3 | -6 | 2 | 70* | -13 | Scp1 DSF=5
CC1CCCCN1C(=O)NC12CC3CC(CC(C3)C1)C2 (centres undefined) | -1 | 4 | -3 | -2 | -5 | -2 | . | .
CC(Oc1cccc(Cl)c1)C(=O)Nc1cc(=O)n(C)c(=O)n1C (centres undefined) | 1 | -1 | -6 | -2 | 4 | 3 | -9 | -2
c1ccc2c(c1)Nc1cc3ccccc3cc1S2 | -1 | -3 | 0 | -2 | 17 | 1 | . | .
CCOC(=O)c1ccc2c(c1)n(CC)c(/C=C/N(C)c1ccccc1)[n+]2CC | -2 | 5 | 94* | 2 | 2 | -2 | 97* | -1 | Scp1 DSF=-18
Cc1ccc(OCc2nn3c(-c4ccco4)nnc3s2)cc1 | 0 | 3 | -2 | 4 | 5 | 1 | . | .
COc1ccc(OCCCC(=O)ON=C(N)c2ccccc2C)cc1 | 1 | 0 | -10 | 6 | -5 | 4 | . | .
O=C(NN1C(=O)C2C(C1=O)C1C=CC2C12CC2)c1ccc(Cl)cc1 (centres undefined) | -3 | -2 | -4 | 2 | 2 | 1 | . | .
C[C@@H]1Cc2c(O)c(O)cc(O)c2C(=O)O1 | 0 | 39 | 26 | 4 | -2 | 2 | . | .
CC1CCCN(C(=O)Cn2nnc(-c3ccc(F)cc3)n2)C1 (centres undefined) | -1 | 4 | -1 | -1 | -5 | -1 | . | .
CC1(C)CC(=O)C2=C(C1)c1c(ccc3ccccc13)NC2c1ccc(OCC(=O)O)cc1 (centres undefined) | 2 | 16 | 37 | 7 | 4 | -3 | . | .
O=[N+]([O-])c1ccc2nc(-c3ccccc3)n(OCc3ccc(Cl)cc3)c2c1 | 4 | 14 | 59* | 6 | 1 | 1 | 51* | -5 | Scp1 DSF=6.2*
Cc1noc(C)c1NC(=O)N(C)C[C@H]1Oc2c(cccc2N(C)C)C(=O)N([C@H](C)CO)C[C@@H]1C | -1 | 4 | 74* | -4 | 3 | 1 | 17 | 2
CCCN(CCC)S(=O)(=O)c1ccc(NC(=O)Cc2cccs2)cc1 | 4 | 13 | 61* | 2 | -1 | 3 | 73* | -11 | Scp1 DSF=2
Cc1nnc(SCc2cc(=O)oc3cc(O)ccc23)n1Cc1ccccc1 | -1 | -1 | -3 | -1 | 7 | -5 | . | .
O=C(COC(=O)CCOc1ccccc1)NCc1ccco1 | 6 | 22 | 102* | 0 | 1 | 2 | 58* | -14 | Scp1 DSF=-1
C[C@H](CO)N1C[C@H](C)[C@@H](CN(C)C(=O)Nc2ccccc2)Oc2c(NC(=O)c3ccncc3)cccc2C1=O | 1 | 9 | 88* | -2 | 1 | -1 | 4 | -19
CC1OC(OC2C(Oc3c(-c4ccc(O)cc4)oc4cc(O)cc(O)c4c3=O)OC(COC3O[C@@H](C)[C@H](O)[C@@H](O)C3O)C(O)C2O)C(O)C(O)C1O (some centres undefined) | -1 | -4 | -7 | 1 | -1 | 0 | . | .
Cc1ccc(C)c(NC(=O)C2CCCN2S(=O)(=O)c2ccc3c(c2)n(C)c(=O)c(=O)n3C)c1 (centres undefined) | -1 | 5 | -7 | 0 | 7 | 7 | -6 | -10
Cc1ccccc1Nc1n[nH]c(=S)s1 | 1 | 1 | . | 3 | 20 | -1 | . | .
CC1NC(=O)NC1CCCCCC(=O)Nc1ccc(F)c(Cl)c1 (centres undefined) | -1 | -3 | 0 | 1 | -9 | 0 | 0 | -7
O=C(N/N=C/c1ccc(OCCCF)cc1)c1ccc(C(F)(F)F)cc1 | 30 | 28 | 93* | 25 | -5 | 2 | 64* | -19 | Scp1 DSF=-13
Cn1c(=O)cc(OCC(=O)NCCC2=CCCCC2)c2ccccc21 | -1 | 1 | -3 | -1 | -3 | 1 | -8 | -10
O=C(COC(=O)c1ccc(Cl)c(S(=O)(=O)N2CCCCC2)c1)NCc1ccco1 | 1 | 11 | 71* | -3 | 5 | 8 | 45* | -22 | Scp1 DSF=-10
O=C(NNC(=O)c1ccc2ccccc2c1)c1ccc(Cl)c(Cl)c1 | 15 | 26 | 64* | 1 | 13 | 3 | 58* | -8 | Scp1 DSF=-23
SMILES | LMPTP block | DNMT1 block | Scp-1 inhibitor | STEP block | NadD block | SUMO1-SIM PPI | Scp-1 conf | MG interference | others
C#CCn1c(=NC(=O)c2ccc(Br)s2)sc2cc(NC(C)=O)ccc21 | 6 | 34 | 54* | 19 | -6 | 0 | 70* | -7 | Scp1 DSF=2
Nn1c(SCC(=O)NC(=O)NCc2ccco2)nnc1-c1ccc(OC(F)F)cc1 | 7 | 49 | 63* | -4 | 7 | 4 | 54* | -22 | Scp1 DSF=3
CCn1c(NC)cc(=O)n(C)c1=O | 0 | 7 | 79* | -1 | -7 | 24 | -12 | -6
COc1cc(-c2nnc(COC(=O)c3cc(C)no3)o2)cc(OC)c1OC | -1 | -3 | -5 | 1 | 2 | 5 | . | .
COCCn1c(SCC(=O)N2CCCC(C)C2)nnc1-c1ccco1 (centres undefined) | 5 | 1 | -4 | -2 | 0 | 5 | . | .
COc1ccc(Nc2nc(-c3ccccc3O)nc3ccccc23)cc1 | 7 | -4 | 4 | -4 | 8 | 1 | . | .
O=C(O)c1ccc(-n2ncc3c2/C(=C\c2cccc([N+](=O)[O-])c2)CC3)cc1 | 19 | 1 | 64* | 5 | 14 | 9 | 64* | -14 | Scp1 DSF=3
CN(C)c1ccc(CNS(=O)(=O)c2csc(C(N)=O)c2)cc1 | -1 | 3 | 3 | 0 | -5 | -2 | -14 | -8
Clc1ccc(C2=NCCN2)cc1 | -2 | 1 | -4 | -2 | -3 | 0 | . | .
CN(C1=C(N2CCCCC2)C(=O)c2ccccc2C1=O)c1ccccc1 | 3 | -16 | -9 | 4 | -1 | -28 | . | .
COc1ccc(C2C(C#N)=C(N)OC3=C2C(=O)CC(C)(C)C3)c(OC)c1OC (centres undefined) | -2 | -1 | 51* | 0 | -2 | 0 | -16 | -13
Cc1noc(C)c1NC(=O)N(C)C[C@H]1OCCCC[C@@H](C)Oc2ccc(NS(=O)(=O)c3ccccc3)cc2C(=O)N([C@H](C)CO)C[C@@H]1C | -1 | 2 | . | 1 | 6 | -1 | . | .
CC1=CC(C)(C)n2c(O)c(N=NC(N)=S)c3cc(C)cc1c32 | -1 | 33 | -3 | 2 | 7 | 0 | . | .
Nc1nc(=O)n(C2CC(O)C(CO)O2)cc1F (centres undefined) | 0 | -30 | 0 | 0 | 2 | -2 | -3 | -8
CCn1nc(NC(=O)COC)c2cc3cc(C)ccc3nc21 | 0 | 2 | 33 | -4 | 2 | -20 | . | .
O=C(O)Cc1ccc(N=Nc2c(O)c(C(=O)O)cc3ccccc23)cc1 | 45 | 61* | 50* | 10 | 13 | 23 | 73* | -5 | Scp1 DSF=28*

Bioassay records as filed in PubChem.
